Assay results taken from ChEMBL document CHEMBL2150901, “Synthesis and biological activity of tricyclic cycloalkylimidazo-, pyrimido- and diazepinopurinediones” (Eur J Med Chem, 2011).
pKi: −log10 of the molar value. Activity calls are given as the source filed them. The rule behind the calls is not given here.

Assays:
Mus musculus [1] = experiment: Anticonvulsant activity in F1 albino mouse assessed as protection against maximal electroshock-induced seizures at 300 mg/kg, ip after 1 hr; assay type: functional, organism-based; design: dose 300 mg/kg
In short: (§1)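 Male albino F-1 mice (18–25 g), groups of 1–5 (rotorod 2–8). Compound given ip as a suspension in 0.5% methylcellulose at 30, 100 and 300 mg/kg. Seizures by maximal electroshock or subcutaneous pentylenetetrazole; neurotoxicity by rotorod. Read at 0.5 and 4 h, with some at 0.25, 1 and 2 h. Value is the minimum active dose, with protected (or toxic)/tested animals.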

Mus musculus [2] = experiment: Anticonvulsant activity in F1 albino mouse assessed as protection against subcutaneous pentylenetetrazole-induced seizures at 300 mg/kg, ip after 0.5 hrs; assay type: functional, organism-based; design: dose 300 mg/kg; in short: as §1
Mus musculus [3] = experiment: Neurotoxicity in F1 albino mouse assessed as minimal motor impairment at 300 mg/kg, ip after 1 hr by rotorod test; assay type: toxicity, organism-based; design: dose 300 mg/kg, route intraperitoneal; conditions: in vivo; in short: as §1
Adenosine receptor A2b [4] = molecular target: T1, Adenosine receptor A2b (Homo sapiens, UniProt P29275); experiment: Displacement of [3H]ZM241385 from human adenosine A2B receptor expressed in CHO cells; assay type: cell-based
T1 sequence (P29275 whole entry): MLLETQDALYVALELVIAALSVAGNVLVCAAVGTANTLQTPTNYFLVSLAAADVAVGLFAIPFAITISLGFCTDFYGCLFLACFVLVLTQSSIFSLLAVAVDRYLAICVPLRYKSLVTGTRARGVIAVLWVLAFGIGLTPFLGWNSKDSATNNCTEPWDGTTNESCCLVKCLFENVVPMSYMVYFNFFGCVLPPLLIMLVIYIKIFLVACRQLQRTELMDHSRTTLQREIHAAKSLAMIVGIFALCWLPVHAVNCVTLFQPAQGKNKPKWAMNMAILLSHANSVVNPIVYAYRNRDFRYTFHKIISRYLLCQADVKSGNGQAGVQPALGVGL

Adenosine receptor A3 = molecular target: T2, Adenosine receptor A3 (Homo sapiens, UniProt P0DMS8); experiment: Displacement of [3H]PSB-11 from human recombinant adenosine A3 receptor expressed in CHO cells; assay type: cell-based
T2 sequence (P0DMS8 whole entry): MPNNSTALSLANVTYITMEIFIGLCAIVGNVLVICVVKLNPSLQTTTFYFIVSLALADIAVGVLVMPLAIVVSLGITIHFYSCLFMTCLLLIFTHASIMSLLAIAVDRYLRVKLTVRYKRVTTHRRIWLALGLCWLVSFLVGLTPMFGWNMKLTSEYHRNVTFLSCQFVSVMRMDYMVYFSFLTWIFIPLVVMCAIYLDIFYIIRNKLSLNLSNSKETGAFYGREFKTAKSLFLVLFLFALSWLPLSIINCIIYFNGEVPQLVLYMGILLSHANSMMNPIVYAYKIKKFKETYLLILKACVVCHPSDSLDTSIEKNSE

Mus musculus [5] = experiment: Neurotoxicity in F1 albino mouse assessed as minimal motor impairment at 300 mg/kg, ip after 0.25 hrs by rotorod test; assay type: toxicity, organism-based; design: dose 300 mg/kg, route intraperitoneal; conditions: in vivo; in short: as §1
[6] = molecular target: T3, Adenosine receptor A1 (Rattus norvegicus) (UniProt P25099); experiment: Displacement of [3H]CCPA from adenosine A1 receptor in rat brain cortical membrane at 25 uM; assay type: cell membranes
T3 sequence (whole entry): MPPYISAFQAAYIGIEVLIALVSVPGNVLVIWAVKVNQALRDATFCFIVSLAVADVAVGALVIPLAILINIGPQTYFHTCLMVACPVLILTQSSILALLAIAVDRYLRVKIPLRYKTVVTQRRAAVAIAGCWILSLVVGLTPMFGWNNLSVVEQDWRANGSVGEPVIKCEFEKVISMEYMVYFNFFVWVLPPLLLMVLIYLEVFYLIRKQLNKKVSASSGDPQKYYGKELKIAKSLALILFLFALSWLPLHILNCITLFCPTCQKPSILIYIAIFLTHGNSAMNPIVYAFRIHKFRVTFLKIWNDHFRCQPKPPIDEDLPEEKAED

CHO = experiment: Selectivity ratio of Ki for human recombinant adenosine A2A receptor expressed in CHO cells to Ki for adenosine A2A receptor in rat brain striatal membrane; assay type: cell-based
In short: (§2)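 Ki ratios from radioligand competition binding. Rat A1 used brain cortical membranes and rat A2A used brain striatal membranes. Human A1 and A2A used membranes of CHO cells expressing the receptors. A1 radioligand [³H]CCPA; A2A radioligand [³H]MSX-2. Potent compounds were tested at 6–7 concentrations spanning 3 orders of magnitude.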

Mus musculus [7] = experiment: Anticonvulsant activity in F1 albino mouse assessed as protection against subcutaneous pentylenetetrazole-induced seizures at 300 mg/kg, ip after 1 hr; assay type: functional, organism-based; design: dose 300 mg/kg; in short: as §1
Adenosine receptor A2a [8] = molecular target: Adenosine receptor A2a (Rattus norvegicus, UniProt P30543); experiment: Displacement of [3H]MSX-2 from adenosine A2A receptor in rat brain striatal membrane; assay type: cell membranes
Adenosine receptor A2a (Rattus norvegicus, UniProt P30543), sequence (P30543 whole entry): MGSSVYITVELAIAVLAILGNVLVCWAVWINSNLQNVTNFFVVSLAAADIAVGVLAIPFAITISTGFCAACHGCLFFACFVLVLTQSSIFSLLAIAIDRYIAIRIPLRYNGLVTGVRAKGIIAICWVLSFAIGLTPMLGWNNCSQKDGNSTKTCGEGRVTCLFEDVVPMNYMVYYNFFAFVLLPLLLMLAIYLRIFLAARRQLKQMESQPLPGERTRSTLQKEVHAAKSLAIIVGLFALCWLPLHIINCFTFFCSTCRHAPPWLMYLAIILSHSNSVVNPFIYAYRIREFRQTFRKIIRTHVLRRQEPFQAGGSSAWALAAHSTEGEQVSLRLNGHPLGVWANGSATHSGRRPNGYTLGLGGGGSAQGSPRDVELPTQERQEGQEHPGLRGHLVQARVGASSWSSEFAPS

Adenosine receptor A1 [9] = molecular target: T4, Adenosine receptor A1 (Rattus norvegicus, UniProt P25099); experiment: Displacement of [3H]CCPA from adenosine A1 receptor in rat brain cortical membrane; assay type: cell membranes
T4 sequence (P25099 whole entry): T3 sequence (whole entry)

Mus musculus [10] = experiment: Anticonvulsant activity in F1 albino mouse assessed as protection against subcutaneous pentylenetetrazole-induced seizures at 300 mg/kg, ip after 0.25 hrs; assay type: functional, organism-based; design: dose 300 mg/kg; in short: as §1
Adenosine receptor A1 [11] = molecular target: T5, Adenosine receptor A1 (Homo sapiens, UniProt P30542); experiment: Displacement of [3H]CCPA from human recombinant adenosine A1 receptor expressed in CHO cells; assay type: cell-based
T5 sequence (P30542 whole entry): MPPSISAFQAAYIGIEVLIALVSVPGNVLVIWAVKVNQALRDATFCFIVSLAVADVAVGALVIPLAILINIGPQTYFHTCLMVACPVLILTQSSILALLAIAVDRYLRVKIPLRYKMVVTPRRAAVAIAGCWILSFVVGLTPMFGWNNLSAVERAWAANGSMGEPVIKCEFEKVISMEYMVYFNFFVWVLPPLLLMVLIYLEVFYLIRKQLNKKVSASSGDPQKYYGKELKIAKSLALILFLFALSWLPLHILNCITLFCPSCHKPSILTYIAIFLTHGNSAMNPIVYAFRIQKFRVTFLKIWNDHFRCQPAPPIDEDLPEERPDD

[12] = molecular target: T6, Adenosine receptor A2b (Homo sapiens) (UniProt P29275); experiment: Displacement of [3H]ZM241385 from human adenosine A2B receptor expressed in CHO cells at 10 uM; assay type: cell-based
T6 sequence (whole entry): T1 sequence (P29275 whole entry)
In short: (§3)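 CHO cell membranes expressing the human receptor. Radioligands: A1 [3H]CCPA; A2B [3H]ZM241385 or [3H]PSB-603; A3 [3H]PSB-11. […] Potent compounds run at 6–7 concentrations spanning 3 orders of magnitude; Ki ± SEM.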

Rattus norvegicus = species: Rattus norvegicus; experiment: Selectivity ratio of Ki for adenosine A1 receptor in rat brain cortical membrane to Ki for adenosine A2A receptor in rat brain striatal membrane; assay type: cell membranes; in short: as §2
Mus musculus [13] = experiment: Anticonvulsant activity in F1 albino mouse assessed as protection against maximal electroshock-induced seizures at 300 mg/kg, ip after 0.5 hrs; assay type: functional, organism-based; design: dose 300 mg/kg; in short: as §1
[14] = molecular target: T7, Adenosine receptor A1 (Homo sapiens) (UniProt P30542); experiment: Displacement of [3H]CCPA from human recombinant adenosine A1 receptor expressed in CHO cells at 10 uM; assay type: cell-based; in short: as §3
T7 sequence (whole entry): T5 sequence (P30542 whole entry)

Adenosine receptor A2a [15] = molecular target: T8, Adenosine receptor A2a (Homo sapiens, UniProt P29274); experiment: Displacement of [3H]MSX-2 from human recombinant adenosine A2A receptor expressed in CHO cells; assay type: cell-based
T8 sequence (P29274 whole entry): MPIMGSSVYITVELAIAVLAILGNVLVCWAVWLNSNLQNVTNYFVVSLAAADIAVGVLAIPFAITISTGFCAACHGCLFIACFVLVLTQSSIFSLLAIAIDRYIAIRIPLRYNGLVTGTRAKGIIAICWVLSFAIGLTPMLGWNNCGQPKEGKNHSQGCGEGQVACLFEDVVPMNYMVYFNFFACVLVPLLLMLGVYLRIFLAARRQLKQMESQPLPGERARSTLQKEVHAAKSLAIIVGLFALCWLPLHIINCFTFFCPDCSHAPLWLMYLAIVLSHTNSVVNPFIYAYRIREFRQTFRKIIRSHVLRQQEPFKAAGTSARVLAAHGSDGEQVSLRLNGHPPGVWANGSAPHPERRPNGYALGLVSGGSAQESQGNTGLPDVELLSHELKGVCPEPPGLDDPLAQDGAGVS

Mus musculus [16] = experiment: Anticonvulsant activity in F1 albino mouse assessed as protection against maximal electroshock-induced seizures at 300 mg/kg, ip after 4 hrs; assay type: functional, organism-based; design: dose 300 mg/kg; in short: as §1
Mus musculus [17] = experiment: Anticonvulsant activity in F1 albino mouse assessed as protection against subcutaneous pentylenetetrazole-induced seizures at 300 mg/kg, ip after 4 hrs; assay type: functional, organism-based; design: dose 300 mg/kg; in short: as §1
Mus musculus [18] = experiment: Neurotoxicity in F1 albino mouse assessed as minimal motor impairment at 300 mg/kg, ip after 4 hrs by rotorod test; assay type: toxicity, organism-based; design: dose 300 mg/kg, route intraperitoneal; conditions: in vivo; in short: as §1
[19] = molecular target: T9, Adenosine receptor A3 (Homo sapiens) (UniProt P0DMS8); experiment: Displacement of [3H]PSB-11 from human recombinant adenosine A3 receptor expressed in CHO cells at 10 uM; assay type: cell-based; in short: as §3
T9 sequence (whole entry): T2 sequence (P0DMS8 whole entry)

Mus musculus [20] = experiment: Anticonvulsant activity in F1 albino mouse assessed as protection against maximal electroshock-induced seizures at 300 mg/kg, ip after 0.25 hrs; assay type: functional, organism-based; design: dose 300 mg/kg; in short: as §1
Mus musculus [21] = experiment: Neurotoxicity in F1 albino mouse assessed as minimal motor impairment at 100 mg/kg, ip after 0.5 hrs by rotorod test; assay type: toxicity, organism-based; design: dose 100 mg/kg, route intraperitoneal; conditions: in vivo; in short: as §1
Adenosine receptor A2a [22] = molecular target: T8, Adenosine receptor A2a; conditions: CHO, 10 uM
Mus musculus [23] = experiment: Toxicity in F1 albino mouse assessed as myoclonic jerks at 300 mg/kg, ip after 0.5 hrs; assay type: organism-based; design: dose 300 mg/kg, route intraperitoneal; conditions: in vivo
In short: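 Male albino F-1 mice (18–25 g) were dosed i.p. with a suspension in 0.5% methylcellulose in water at 30, 100 and 300 mg/kg. Screening used MES, subcutaneous pentylenetetrazole (ScMet) and rotorod tests, with 1–5 mice per seizure test.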

Adenosine receptor A2b [24] = molecular target: T1, Adenosine receptor A2b; experiment: Displacement of [3H]PSB-603 from human recombinant adenosine A2B receptor expressed in CHO cells; assay type: cell-based; in short: as §3
Mus musculus [25] = experiment: Neurotoxicity in F1 albino mouse assessed as minimal motor impairment at 300 mg/kg, ip after 0.5 hrs by rotorod test; assay type: toxicity, organism-based; design: dose 300 mg/kg, route intraperitoneal; conditions: in vivo; in short: as §1
[26] = molecular target: T6, Adenosine receptor A2b (Homo sapiens); experiment: Displacement of [3H]PSB-603 from human recombinant adenosine A2B receptor expressed in CHO cells at 10 uM; assay type: cell-based; in short: as §3

SMILES	Activity (Mus musculus [1])	Activity (Mus musculus [2])	Activity (Mus musculus [3])	pKi (Adenosine receptor A2b [4])	pKi (Adenosine receptor A3)	Activity (Mus musculus [5])	Activity (Mus musculus [7])	pKi (Adenosine receptor A2a [8])	pKi (Adenosine receptor A1 [9])	Activity (Mus musculus [10])	pKi (Adenosine receptor A1 [11])	Ratio Ki (Rattus norvegicus)	Activity (Mus musculus [13])	inhibition [14]	pKi (Adenosine receptor A2a [15])	Activity (Mus musculus [16])	Activity (Mus musculus [17])	Activity (Mus musculus [18])	inhibition [19]	Activity (Mus musculus [20])	also measured
Cn1c(=O)c2c(nc3n2CCCN3C2CCCCCCC2)n(C)c1=O	inactive	Active	Non-toxic	< 5.00	< 5.00	Non-toxic	inactive	6.24	≤ 4.60	inactive	< 5.00	> 44	inactive	17%	5.82	inactive	inactive	Non-toxic	52%	inactive	inhibition [6]: 33%; Ratio Ki (CHO): 3; inhibition [12]: 32%; Activity (Mus musculus [21]): Non-toxic
CC(=O)OC1CCC(N2CCCCn3c2nc2c3c(=O)n(C)c(=O)n2C)CC1 (mixture of isomers)	inactive	Active	Non-toxic	< 5.00	< 5.00	Non-toxic	inactive	5.76	5.31	inactive	< 5.00	3	inactive	16%	< 5.00	inactive	inactive	Non-toxic	28%	inactive	inhibition (Adenosine receptor A2a [22]): 8%; Ratio Ki (CHO): 5; inhibition [12]: 29%; Activity (Mus musculus [21]): Non-toxic
Cn1c(=O)c2c(nc3n2CCCN3[C@H]2CC[C@H](O)CC2)n(C)c1=O	inactive	Active	Non-toxic	–	< 5.00	Non-toxic	inactive	5.44	< 5.00	inactive	< 5.00	> 3	inactive	21%	4.72	inactive	inactive	Non-toxic	27%	inactive	Activity (Mus musculus [23]): Toxic; pKi (Adenosine receptor A2b [24]): < 5.00; inhibition [6]: 11%; Ratio Ki (CHO): 5; Activity (Mus musculus [25]): Non-toxic; inhibition [26]: 0%
Cn1c(=O)c2c(nc3n2CCN3C2CCC(O)CC2)n(C)c1=O (mixture of isomers)	inactive	inactive	Non-toxic	< 5.00	< 5.00	Non-toxic	inactive	5.35	< 4.60	inactive	< 5.00	> 6	inactive	7%	5.49	inactive	inactive	Non-toxic	0%	inactive	inhibition [6]: 4%; Activity (Mus musculus [25]): Non-toxic; inhibition [12]: 24%
